Laboratory results as given in ChEMBL document CHEMBL5058577, “EUbOPEN Chemogenomics Library 2 (Multiplex)” (2022).

Tested on: U2OS
Assay: Multiplex assay against U2OS
Format: toxicity, cell-based
Details: human
Outline: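 Per cents of healthy-nucleus cells form the tubulin, mitochondrial-mass and membrane-permeability phenotype values. Live cells were stained at seeding with Hoechst33342, BioTracker Green Microtubule Cytoskeleton Dye, MitoTracker Red and Annexin V Alexa Fluor 680. After compound addition they were imaged on a CQ1 microscope at 37°C and 5% CO2, and CellPathfinder machine-learning gating split them into Hoechst high-intensity objects or normal cells, normal cells into healthy, pyknosed or fragmented nuclei, and pyknosed cells into mitotic or apoptotic.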

[1] = 12 h, 1 µM, compound concentration 1 uM, replicate 1
[2] = 12 h, 1 µM, compound concentration 1 uM, replicate 2
[3] = 12 h, 10 µM, compound concentration 10 uM, replicate 1
[4] = 12 h, 10 µM, compound concentration 10 uM, replicate 2
[5] = 24 h, 1 µM, compound concentration 1 uM, replicate 1
[6] = 24 h, 1 µM, compound concentration 1 uM, replicate 2
[7] = 24 h, 10 µM, compound concentration 10 uM, replicate 1
[8] = 24 h, 10 µM, compound concentration 10 uM, replicate 2
[9] = 48 h, 1 µM, compound concentration 1 uM, replicate 1
[10] = 48 h, 1 µM, compound concentration 1 uM, replicate 2
[11] = 48 h, 10 µM, compound concentration 10 uM, replicate 1
[12] = 48 h, 10 µM, compound concentration 10 uM, replicate 2

Compound: CN1C[C@H](C(=O)N[C@]2(C)O[C@@]3(O)[C@@H]4CCCN4C(=O)[C@H](Cc4ccccc4)N3C2=O)C[C@@H]2c3cccc4[nH]cc(c34)C[C@H]21.CS(=O)(=O)O [DIHYDROERGOTAMINE MESYLATE]
- Population Apoptotic (%) [1]: 82%
- Population Fragmented Nuclei (%) [1]: 24%
- Population Healthy Nuclei (%) [1]: 65%
- Population Hoechst High Intensity Objects (%) [1]: 1%
- Population Membrane Permeable-Phenotype (%) [1]: 6%
- Population Mitochondria Different-Phenotype (%) [1]: 2%
- Population Mitotic Cells (%) [1]: 17%
- Population Normal (%) [1]: 98%
- Population Pyknosed Nuclei (%) [1]: 10%
- Population Tubulin-Different-Phenotype (%) [1]: 2%
- Total Cell Count [1]: 233
- Population Apoptotic (%) [2]: 84%
- Population Fragmented Nuclei (%) [2]: 23%
- Population Healthy Nuclei (%) [2]: 63%
- Population Membrane Permeable-Phenotype (%) [2]: 14%
- Population Mitochondria Different-Phenotype (%) [2]: 1%
- Population Mitotic Cells (%) [2]: 15%
- Population Pyknosed Nuclei (%) [2]: 13%
- Population Tubulin-Different-Phenotype (%) [2]: 7%
- Total Cell Count [2]: 101
- Population Apoptotic (%) [3]: 71%
- Population Fragmented Nuclei (%) [3]: 19%
- Population Healthy Nuclei (%) [3]: 73%
- Population Hoechst High Intensity Objects (%) [3]: 2%
- Population Membrane Permeable-Phenotype (%) [3]: 5%
- Population Mitochondria Different-Phenotype (%) [3]: 1%
- Population Mitotic Cells (%) [3]: 28%
- Population Normal (%) [3]: 97%
- Population Pyknosed Nuclei (%) [3]: 7%
- Population Tubulin-Different-Phenotype (%) [3]: 3%
- Total Cell Count [3]: 298
- Population Apoptotic (%) [4]: 100%
- Population Healthy Nuclei (%) [4]: 77%
- Population Hoechst High Intensity Objects (%) [4]: 1%
- Population Mitochondria Different-Phenotype (%) [4]: 0%
- Population Mitotic Cells (%) [4]: 0%
- Population Normal (%) [4]: 98%
- Population Pyknosed Nuclei (%) [4]: 2%
- Population Tubulin-Different-Phenotype (%) [4]: 0%
- Total Cell Count [4]: 144
- Population Apoptotic (%) [5]: 89%
- Population Fragmented Nuclei (%) [5]: 23%
- Population Healthy Nuclei (%) [5]: 67%
- Population Hoechst High Intensity Objects (%) [5]: 0%
- Population Membrane Permeable-Phenotype (%) [5]: 2%
- Population Mitochondria Different-Phenotype (%) [5]: 0%
- Population Mitotic Cells (%) [5]: 10%
- Population Normal (%) [5]: 99%
- Population Pyknosed Nuclei (%) [5]: 9%
- Population Tubulin-Different-Phenotype (%) [5]: 2%
- Total Cell Count [5]: 307
- Population Apoptotic (%) [6]: 100%
- Population Fragmented Nuclei (%) [6]: 21%
- Population Healthy Nuclei (%) [6]: 65%
- Population Hoechst High Intensity Objects (%) [6]: 1%
- Population Membrane Permeable-Phenotype (%) [6]: 8%
- Population Mitochondria Different-Phenotype (%) [6]: 2%
- Population Mitotic Cells (%) [6]: 0%
- Population Normal (%) [6]: 98%
- Population Pyknosed Nuclei (%) [6]: 13%
- Population Tubulin-Different-Phenotype (%) [6]: 4%
- Total Cell Count [6]: 132
- Population Apoptotic (%) [7]: 88%
- Population Fragmented Nuclei (%) [7]: 18%
- Population Healthy Nuclei (%) [7]: 73%
- Population Hoechst High Intensity Objects (%) [7]: 1%
- Population Membrane Permeable-Phenotype (%) [7]: 4%
- Population Mitochondria Different-Phenotype (%) [7]: 2%
- Population Mitotic Cells (%) [7]: 11%
- Population Normal (%) [7]: 98%
- Population Pyknosed Nuclei (%) [7]: 8%
- Population Tubulin-Different-Phenotype (%) [7]: 2%
- Total Cell Count [7]: 337
- Population Apoptotic (%) [8]: 92%
- Population Fragmented Nuclei (%) [8]: 16%
- Population Healthy Nuclei (%) [8]: 75%
- Population Mitotic Cells (%) [8]: 7%
- Population Tubulin-Different-Phenotype (%) [8]: 1%
- Total Cell Count [8]: 163
- Population Apoptotic (%) [9]: 80%
- Population Fragmented Nuclei (%) [9]: 14%
- Population Healthy Nuclei (%) [9]: 78%
- Population Hoechst High Intensity Objects (%) [9]: 2%
- Population Membrane Permeable-Phenotype (%) [9]: 2%
- Population Mitochondria Different-Phenotype (%) [9]: 2%
- Population Mitotic Cells (%) [9]: 19%
- Population Normal (%) [9]: 97%
- Population Pyknosed Nuclei (%) [9]: 7%
- Population Tubulin-Different-Phenotype (%) [9]: 1%
- Total Cell Count [9]: 427
- Population Apoptotic (%) [10]: 90%
- Population Fragmented Nuclei (%) [10]: 11%
- Population Healthy Nuclei (%) [10]: 76%
- Population Hoechst High Intensity Objects (%) [10]: 1%
- Population Membrane Permeable-Phenotype (%) [10]: 6%
- Population Mitotic Cells (%) [10]: 10%
- Population Normal (%) [10]: 98%
- Population Pyknosed Nuclei (%) [10]: 11%
- Population Tubulin-Different-Phenotype (%) [10]: 4%
- Total Cell Count [10]: 173
- Population Apoptotic (%) [11]: 95%
- Population Fragmented Nuclei (%) [11]: 14%
- Population Healthy Nuclei (%) [11]: 75%
- Population Hoechst High Intensity Objects (%) [11]: 3%
- Population Membrane Permeable-Phenotype (%) [11]: 7%
- Population Mitochondria Different-Phenotype (%) [11]: 3%
- Population Mitotic Cells (%) [11]: 4%
- Population Normal (%) [11]: 96%
- Population Pyknosed Nuclei (%) [11]: 9%
- Population Tubulin-Different-Phenotype (%) [11]: 3%
- Total Cell Count [11]: 452
- Population Apoptotic (%) [12]: 100%
- Population Fragmented Nuclei (%) [12]: 19%
- Population Healthy Nuclei (%) [12]: 72%
- Population Membrane Permeable-Phenotype (%) [12]: 3%
- Population Mitochondria Different-Phenotype (%) [12]: 1%
- Population Mitotic Cells (%) [12]: 0%
- Population Pyknosed Nuclei (%) [12]: 8%
- Population Tubulin-Different-Phenotype (%) [12]: 2%
- Total Cell Count [12]: 217
